Experimental data: ChEMBL document CHEMBL1134439, “Radioiodinated styrylbenzenes and thioflavins as probes for amyloid aggregates” (J Med Chem, 2001)

Tests used:
Mus musculus [1] = assay: Biodistribution was measured in mice heart 60 minutes after intravenous injection of [125I]-labeled styrylbenzene.; format: ADME, organism-based; settings: in vivo, 1 h
How it was run: (§1)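 ICR mice (2-3 months old, 20-30 g) under ether anesthesia received 5-10 µCi ¹²⁵I tracer in 0.15 mL saline by tail-vein injection. Animals were killed by cardiac excision at set times post-injection. Organs were removed, weighed and γ-counted. Values are % dose per organ against diluted injectate aliquots, taking blood and muscle as 7% and 40% of body weight. Mean of 3-4 mice ± SD.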

Mus musculus [2] = assay: Biodistribution was measured in mice kidney 30 minutes after intravenous injection of [125I]-labeled styrylbenzene.; format: ADME, organism-based; settings: in vivo, 0.5 h; how it was run: as §1
Mus musculus [3] = assay: Biodistribution was measured in mice kidney 5 minutes after intravenous injection of [125I]-labeled styrylbenzene.; format: ADME, organism-based; settings: in vivo; how it was run: as §1
Mus musculus [4] = assay: Biodistribution was measured in mice kidney 60 minutes after intravenous injection of [125I]-labeled styrylbenzene.; format: ADME, organism-based; settings: in vivo, 1 h; how it was run: as §1
Mus musculus [5] = assay: Biodistribution was measured in mice liver 30 minutes after intravenous injection of [125I]-labeled styrylbenzene.; format: ADME, organism-based; settings: in vivo, 0.5 h; how it was run: as §1
Mus musculus [6] = assay: Biodistribution was measured in mice liver 5 minutes after intravenous injection of [125I]-labeled styrylbenzene.; format: ADME, organism-based; settings: in vivo; how it was run: as §1
Mus musculus [7] = assay: Biodistribution was measured in mice liver 60 minutes after intravenous injection of [125I]-labeled styrylbenzene.; format: ADME, organism-based; settings: in vivo, 1 h; how it was run: as §1
Mus musculus [8] = assay: Biodistribution was measured in mice muscle 30 minutes after intravenous injection of [125I]-labeled styrylbenzene.; format: ADME, organism-based, Muscle tissue; settings: in vivo, 0.5 h; how it was run: as §1
Mus musculus [9] = assay: Biodistribution was measured in mice muscle 5 minutes after intravenous injection of [125I]-labeled styrylbenzene.; format: ADME, organism-based, Muscle tissue; settings: in vivo; how it was run: as §1
Mus musculus [10] = assay: Biodistribution was measured in mice muscle 60 minutes after intravenous injection of [125I]-labeled styrylbenzene.; format: ADME, organism-based, Muscle tissue; settings: in vivo, 1 h; how it was run: as §1
Mus musculus [11] = assay: Biodistribution was measured in mice skin 30 minutes after intravenous injection of [125I]-labeled styrylbenzene.; format: ADME, organism-based, Zone of skin; settings: in vivo, 0.5 h; how it was run: as §1
Mus musculus [12] = assay: Biodistribution was measured in mice skin 5 minutes after intravenous injection of [125I]-labeled styrylbenzene.; format: ADME, organism-based, Zone of skin; settings: in vivo; how it was run: as §1
Mus musculus [13] = assay: Biodistribution was measured in mice skin 60 minutes after intravenous injection of [125I]-labeled styrylbenzene.; format: ADME, organism-based, Zone of skin; settings: in vivo, 1 h; how it was run: as §1
Mus musculus [14] = assay: Biodistribution was measured in mice spleen 30 minutes after intravenous injection of [125I]-labeled styrylbenzene.; format: ADME, organism-based; settings: in vivo, 0.5 h
How it was run: (§2)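 ICR mice (2-3 months old, 20-30 g) under ether anesthesia; 0.15 mL saline containing 5-10 µCi ¹²⁵I tracer injected into tail vein. Sacrifice by cardiac excision at set times; organs removed, weighed, γ-counted. Expressed as % dose per organ versus diluted aliquots of injectate. Mean of three or four mice ± SD.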

Mus musculus [15] = assay: Biodistribution was measured in mice spleen 5 minutes after intravenous injection of [125I]-labeled styrylbenzene.; format: ADME, organism-based; settings: in vivo; how it was run: as §2
Mus musculus [16] = assay: Biodistribution was measured in mice spleen 60 minutes after intravenous injection of [125I]-labeled styrylbenzene.; format: ADME, organism-based; settings: in vivo, 1 h; how it was run: as §2
Mus musculus [17] = assay: Biodistribution was measured in mice blood 30 minutes after intravenous injection of [125I]-labeled styrylbenzene.; format: ADME, organism-based; settings: in vivo, 0.5 h; how it was run: as §1
Mus musculus [18] = assay: Biodistribution was measured in mice blood 5 minutes after intravenous injection of [125I]-labeled styrylbenzene.; format: ADME, organism-based; settings: in vivo; how it was run: as §1
Mus musculus [19] = assay: Biodistribution was measured in mice lung 30 minutes after intravenous injection of [125I]-labeled styrylbenzene.; format: ADME, organism-based; settings: in vivo, 0.5 h; how it was run: as §1
Mus musculus [20] = assay: Biodistribution was measured in mice lung 5 minutes after intravenous injection of [125I]-labeled styrylbenzene.; format: ADME, organism-based; settings: in vivo; how it was run: as §1
Mus musculus [21] = assay: Biodistribution was measured in mice lung 60 minutes after intravenous injection of [125I]-labeled styrylbenzene.; format: ADME, organism-based; settings: in vivo, 1 h; how it was run: as §1
Mus musculus [22] = assay: Biodistribution was measured in mice brain 5 minutes after intravenous injection of [125I]-labeled styrylbenzene; format: ADME, organism-based; settings: in vivo; how it was run: as §1
Mus musculus [23] = assay: Biodistribution was measured in mice brain 60 minutes after intravenous injection of [125I]-labeled styrylbenzene; format: ADME, organism-based; settings: in vivo, 1 h; how it was run: as §1
Mus musculus [24] = assay: Biodistribution was measured in mice heart 30 minutes after intravenous injection of [125I]-labeled styrylbenzene.; format: ADME, organism-based; settings: in vivo, 0.5 h; how it was run: as §1
Mus musculus [25] = assay: Biodistribution was measured in mice heart 5 minutes after intravenous injection of [125I]-labeled styrylbenzene.; format: ADME, organism-based; settings: in vivo; how it was run: as §1
Mus musculus [26] = assay: Biodistribution was measured in mice blood 60 minutes after intravenous injection of [125I]-labeled styrylbenzene.; format: ADME, organism-based; settings: in vivo, 1 h; how it was run: as §1
Mus musculus [27] = assay: Biodistribution was measured in mice brain 30 minutes after intravenous injection of [125I]-labeled styrylbenzene; format: ADME, organism-based; settings: in vivo, 0.5 h; how it was run: as §1

- Dose/organ (Mus musculus [1]): 0.13%
- Dose/organ (Mus musculus [2]): 0.77%
- Dose/organ (Mus musculus [3]): 1.67%
- Dose/organ (Mus musculus [4]): 0.63%
- Dose/organ (Mus musculus [5]): 30.16%
- Dose/organ (Mus musculus [6]): 42.68%
- Dose/organ (Mus musculus [7]): 19.12%
- Dose/organ (Mus musculus [8]): 3.9%
- Dose/organ (Mus musculus [9]): 5.68%
- Dose/organ (Mus musculus [10]): 2.98%
- Dose/organ (Mus musculus [11]): 4.13%
- Dose/organ (Mus musculus [12]): 4.02%
- Dose/organ (Mus musculus [13]): 3.66%
- Dose/organ (Mus musculus [14]): 0.13%
- Dose/organ (Mus musculus [15]): 0.25%
- Dose/organ (Mus musculus [16]): 0.07%
- Dose/organ (Mus musculus [17]): 2.98%
- Dose/organ (Mus musculus [18]): 7.57%
- Dose/organ (Mus musculus [19]): 0.3%
- Dose/organ (Mus musculus [20]): 0.81%
- Dose/organ (Mus musculus [21]): 0.25%
- Dose/organ (Mus musculus [22]): 0.27%
- Dose/organ (Mus musculus [23]): 0.04%
- Dose/organ (Mus musculus [24]): 0.17%
- Dose/organ (Mus musculus [25]): 0.33%
- Dose/organ (Mus musculus [26]): 2.59%
- Dose/organ (Mus musculus [27]): 0.06%
SMILES: O=C(O)c1cc(/C=C/c2ccc(/C=C/c3ccc(O)c(C(=O)O)c3)c(I)c2)ccc1O
